Assay results from ChEMBL document CHEMBL3593239, “PABA/NO lead optimization: Improved targeting of cytotoxicity to glutathione S-transferase P1-overexpressing cancer cells” (Bioorg Med Chem, 2015).
Each block holds one compound with its values, some of them ahead of it. Activity calls are given as the source filed them. The rule behind the calls is not given here.

Key:
[1] = Stability of the compound in phosphate buffer assessed as first-order initial rate constant for hydrolysis at pH 7.4 at 25 degC by HPLC trapping method; assay type: physicochemical
[2] = Half life of the compound in phosphate buffer at 1 uM at pH 7.4 at 25 degC by HPLC trapping method; assay type: ADME
Summary of the method: (§1)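 Hydrolysis of compound at 1 µM final in 0.1 M phosphate buffer, pH 7.4, with 0.1% DMSO, run separately at 25 °C and 37 °C. Decomposition followed by HPLC, with products confirmed by LC–MS/MS. First-order rate constants were derived by initial-rate analysis.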

[3] = target: T1, Glutathione S-transferase A1 (Homo sapiens, UniProt P08263); test: Drug metabolism in phosphate buffer assessed as ratio of GSTA1 (unknown origin)-mediated (S)-2-amino-5-((R)-1-(carboxymethylamino)-3-(5-hydroxy-2,4-dinitrophenylthio)-1-oxopropan-2-ylamino)-5-oxopentanoic acid formation from nitric oxide release pathway to GSTA1 (unknown origin)-mediated (Z)-1-(5-hydroxy-2,4-dinitrophenoxy)-3,3-dimethyltriaz-1-ene 2-oxide formation from nitric oxide retained pathway at 1 uM at pH 7.4 at 37 degC after 30 mins by LC-MS/MS analysis in presence of GSH; assay type: ADME; conditions: pH 7.4, 0.5 h
T1 sequence (P08263 whole entry): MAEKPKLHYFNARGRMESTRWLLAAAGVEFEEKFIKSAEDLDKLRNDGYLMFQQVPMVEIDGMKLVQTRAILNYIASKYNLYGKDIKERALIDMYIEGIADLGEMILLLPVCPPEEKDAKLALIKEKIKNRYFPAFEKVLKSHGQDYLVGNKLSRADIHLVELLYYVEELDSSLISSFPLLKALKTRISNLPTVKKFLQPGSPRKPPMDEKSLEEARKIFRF
Summary of the method: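 GSTA1 (4 nM)-catalysed reaction of 1 µM compound with 4 mM GSH in 0.1 M phosphate buffer, pH 7.4, 37 °C. Products analysed by LC–MS. Value is the ratio of the NO-release-pathway product to the NO-retained-pathway phenol product.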

[4] = Stability of the compound in phosphate buffer assessed as first-order initial rate constant for hydrolysis at pH 7.4 at 37 degC by HPLC trapping method; assay type: physicochemical
[5] = Half life of the compound in phosphate buffer at 1 uM at pH 7.4 at 37 degC by HPLC trapping method; assay type: ADME; summary of the method: as §1
[6] = target: T2, Glutathione S-transferase P (Homo sapiens, UniProt P09211); test: Prodrug conversion in phosphate buffer assessed as GSTP1 (unknown origin)-mediated nitric oxide release at 1 uM at pH 7.4 at 37 degC after 1 to 30 mins by LC/MS-MS analysis; assay type: ADME; conditions: pH 7.4, 1 µM
Summary of the method: (§2)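 Test compound at 1 µM reacted with 4 mM GSH containing 4 nM GSTP1 in 0.1 M phosphate, pH 7.4, at 37 °C. Products identified by LC–MS traces taken at 60 s and 30 min.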

[7] = Stability of the compound in phosphate buffer assessed as pseudo-first order rate constant at pH 7.4 at 37 degC by HPLC trapping method in presence of GSH; assay type: physicochemical
[8] = target: T1, Glutathione S-transferase A1; test: Drug level in phosphate buffer assessed as GSTA1 (unknown origin)-mediated compound formation from nitric oxide retained pathway treated with (Z)-1-(4-cyano-5-(4-(methylamino)benzoyloxy)-2-nitrophenoxy)-3,3-dimethyltriaz-1-ene 2-oxide at 1 uM at pH 7.4 at 37 degC after 30 mins by LC-MS/MS analysis in presence of GSH; assay type: ADME; conditions: pH 7.4, 0.5 h
Summary of the method: (§3)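 Products analysed by LC–MS. The ratio is the NO-release-pathway product over the NO-retained-pathway phenolic product.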

[9] = Drug level in phosphate buffer treated with (Z)-1-(4-cyano-5-(4-(methylamino)benzoyloxy)-2-nitrophenoxy)-3,3-dimethyltriaz-1-ene 2-oxide at 1 uM at pH 7.4 at 37 degC after 30 secs by LC-MS analysis in presence of GSH; assay type: physicochemical; conditions: pH 7.4, 0.5 min
[10] = target: T2, Glutathione S-transferase P; test: Drug level in phosphate buffer assessed as GSTP1 (unknown origin)-mediated compound formation treated with (Z)-1-(4-cyano-5-(4-(methylamino)benzoyloxy)-2-nitrophenoxy)-3,3-dimethyltriaz-1-ene 2-oxide at 1 uM at pH 7.4 at 37 degC after 1 to 30 mins by LC-MS/MS analysis in presence of GSH; assay type: ADME; conditions: pH 7.4, 1 µM; summary of the method: as §2
[11] = Drug level in phosphate buffer treated with (Z)-3,3-dimethyl-1-(5-(4-(methylamino)benzoyloxy)-2,4-dinitrophenoxy)triaz-1-ene 2-oxide at 1 uM at pH 7.4 at 37 degC after 1 to 30 mins by LC/MS-MS analysis; assay type: physicochemical; conditions: pH 7.4, 1 µM
[12] = target: T1, Glutathione S-transferase A1; test: Drug level in phosphate buffer assessed as GSTA1 (unknown origin)-mediated compound formation from nitric oxide release pathway treated with (Z)-3,3-dimethyl-1-(5-(4-(methylamino)benzoyloxy)-2,4-dinitrophenoxy)triaz-1-ene 2-oxide at 1 uM at pH 7.4 at 37 degC after 30 mins by LC-MS/MS analysis in presence of GSH; assay type: ADME; conditions: pH 7.4, 0.5 h; summary of the method: as §3
[13] = Drug level in phosphate buffer treated with (Z)-1-(2-cyano-5-(4-(methylamino)benzoyloxy)-4-nitrophenoxy)-3,3-dimethyltriaz-1-ene 2-oxide at 1 uM at pH 7.4 at 37 degC after 30 secs by LC-MS analysis in presence of GSH; assay type: physicochemical; conditions: pH 7.4, 0.5 min
[14] = target: T2, Glutathione S-transferase P; test: Drug level in phosphate buffer assessed as GSTP1 (unknown origin)-mediated compound formation treated with (Z)-1-(2-cyano-5-(4-(methylamino)benzoyloxy)-4-nitrophenoxy)-3,3-dimethyltriaz-1-ene 2-oxide at 1 uM at pH 7.4 at 37 degC after 5 to 30 mins by LC-MS/MS analysis in presence of GSH; assay type: ADME; conditions: pH 7.4, 1 µM; summary of the method: as §2
[15] = target: T1, Glutathione S-transferase A1; test: Drug level in phosphate buffer assessed as GSTA1 (unknown origin)-mediated compound formation from nitric oxide release pathway treated with (Z)-1-(2-cyano-5-(4-(methylamino)benzoyloxy)-4-nitrophenoxy)-3,3-dimethyltriaz-1-ene 2-oxide at 1 uM at pH 7.4 at 37 degC after 30 mins by LC-MS/MS analysis in presence of GSH; assay type: ADME; conditions: pH 7.4, 0.5 h; summary of the method: as §3
[16] = Drug level in phosphate buffer treated with (Z)-3,3-dimethyl-1-(5-(4-(methylamino)benzoyloxy)-2,4-dinitrophenoxy)triaz-1-ene 2-oxide at 1 uM at pH 7.4 at 37 degC by HPLC trapping method in presence of GSH; assay type: physicochemical; conditions: pH 7.4, 1 µM
[17] = test system: HL-60; test: Cytotoxicity against human HL60 cells assessed as growth inhibition after 72 hrs by MTT assay; assay type: functional, cell-based; conditions: HL-60, 72 h
Summary of the method: (§4)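 HL-60 and U937 cells from ATCC, grown per supplier protocol, seeded and exposed to increasing concentrations for 72 h. Viability was read with a Promega assay run per the manufacturer's protocol. Six repeats per concentration, three independent experiments. IC50 derived by curve fitting.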

[18] = test system: HL-60; test: Induction of SAPK/JNK phosphorylation in human HL-60 cells at 5 to 20 uM after 24 hrs by Western blot analysis
[19] = test system: HL-60; test: Induction of apoptosis in human HL60 cells assessed as cleavage of PARP at >10 uM after 24 hrs by Western blot analysis; assay type: functional, cell-based
[20] = test system: U-937; test: Cytotoxicity against human U937 cells assessed as growth inhibition after 72 hrs by MTT assay; assay type: functional, cell-based; conditions: U-937, 72 h; summary of the method: as §4
[21] = target: T1, Glutathione S-transferase A1; test: Drug metabolism in phosphate buffer assessed as ratio of GSTA1 (unknown origin)-mediated (S)-2-amino-5-((R)-1-(carboxymethylamino)-3-(2-cyano-5-hydroxy-4-nitrophenylthio)-1-oxopropan-2-ylamino)-5-oxopentanoic acid formation from nitric oxide release pathway to GSTA1 (unknown origin)-mediated (Z)-1-(2-cyano-5-hydroxy-4-nitrophenoxy)-3,3-dimethyltriaz-1-ene 2-oxide formation from nitric oxide retained pathway at 1 uM at pH 7.4 at 37 degC after 30 mins by LC-MS/MS analysis in presence of GSH; assay type: ADME; conditions: pH 7.4, 0.5 h; summary of the method: as §3
[22] = test system: HL-60; test: Induction of apoptosis in human HL60 cells assessed as activation of caspase 7 at >10 uM after 24 hrs by Western blot analysis; assay type: functional, cell-based
[23] = target: T2, Glutathione S-transferase P; test: Drug metabolism in phosphate buffer assessed as formation of GSTP1 (unknown origin)-mediated (Z)-1-(5-((R)-2-((S)-4-amino-4-carboxybutanamido)-3-(carboxymethylamino)-3-oxopropylthio)-2-cyano-4-nitrophenoxy)-3,3-dimethyltriaz-1-ene 2-oxide at 1 uM at pH 7.4 at 37 degC after 5 to 30 mins by LC-MS/MS analysis in presence of GSH; assay type: ADME; conditions: pH 7.4, 1 µM; summary of the method: as §2
[24] = test system: HL-60; test: Induction of apoptosis in human HL60 cells assessed as activation of caspase 8 at >10 uM after 24 hrs by Western blot analysis; assay type: functional, cell-based

T2 sequence (P09211 whole entry): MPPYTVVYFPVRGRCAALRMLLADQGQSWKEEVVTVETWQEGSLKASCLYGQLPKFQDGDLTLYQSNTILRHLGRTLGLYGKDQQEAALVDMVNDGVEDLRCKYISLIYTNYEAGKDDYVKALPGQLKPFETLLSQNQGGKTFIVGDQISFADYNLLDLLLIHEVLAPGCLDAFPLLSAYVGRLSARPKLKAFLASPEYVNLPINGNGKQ

Compound: CNc1ccc(C(=O)Oc2cc(O/N=[N+](\[O-])N(C)C)c([N+](=O)[O-])cc2[N+](=O)[O-])cc1
- K [1]: 9.6 ×10⁻⁵ /s
- half-life at 1 µM [2]: 2 h
- Ratio [3]: 3
- K [4]: 5.7 ×10⁻⁴ /s
- half-life at 1 µM [5]: 0.333 h
- Drug metabolism [6]: metabolite_detected
- K [7]: 11.8 ×10⁻³ /s

Compound: CN(C)/[N+]([O-])=N/Oc1cc(O)c(C#N)cc1[N+](=O)[O-]
- Drug metabolism [8]: metabolite_detected
- Drug metabolism [9]: metabolite_detected

Compound: CNc1ccc(C(=O)Oc2cc(SC[C@H](NC(=O)CC[C@H](N)C(=O)O)C(=O)NCC(=O)O)c([N+](=O)[O-])cc2C#N)cc1
- Drug metabolism [10]: metabolite_detected

Compound: CNc1ccc(C(=O)Oc2cc(O/N=[N+](\[O-])N(C)C)c(C#N)cc2[N+](=O)[O-])cc1
- K [1]: 3.3 ×10⁻⁵ /s
- IC50 [17]: 20 µM
- Activity [18]: Active
- Activity [19]: Active
- IC50 [20]: 15 µM
- Ratio [21]: 1
- Activity [22]: Active
- Drug metabolism [23]: metabolite_detected
- K [4]: 2.1 ×10⁻⁴ /s
- Drug metabolism [6]: metabolite_detected
- Activity [24]: Active
- K [7]: 2.1 ×10⁻³ /s

Now from value to compound:

- Drug metabolism [11]: metabolite_detected
- Drug metabolism [12]: metabolite_detected
Compound: N[C@@H](CCC(=O)N[C@@H](CSc1cc(O)c([N+](=O)[O-])cc1[N+](=O)[O-])C(=O)NCC(=O)O)C(=O)O

- Drug metabolism [13]: metabolite_detected
- Drug metabolism [14]: metabolite_detected
Compound: CN(C)/[N+]([O-])=N/Oc1cc(SC[C@H](NC(=O)CC[C@H](N)C(=O)O)C(=O)NCC(=O)O)c([N+](=O)[O-])cc1C#N

- Drug metabolism [15]: metabolite_detected
Compound: N#Cc1cc([N+](=O)[O-])c(O)cc1SC[C@H](NC(=O)CC[C@H](N)C(=O)O)C(=O)NCC(=O)O

- Drug metabolism [16]: metabolite_detected
Compound: CN(C)/[N+]([O-])=N/Oc1cc(SC[C@H](NC(=O)CC[C@H](N)C(=O)O)C(=O)NCC(=O)O)c([N+](=O)[O-])cc1[N+](=O)[O-]
